Compound activity: PubChem, several laboratories
Compounds with a hit are over-represented: about 3.5% of the library has one in this group of screens.
STAT1 activator: increases IFN-gamma driven STAT1 reporter signal | 2.6% of 200,000 active | NIH 3T3 STAT1-luciferase reporter, luminescence; 100% = IFN-gamma alone, no compound | activation (% of control), % at 5.5 µM;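 active = activation above the screen-wide mean activation plus 3 SD, cut at about 130% in these data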;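 note: raw ratio to IFN-gamma control signal so 100% means no change and 0% no light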
APP 5'UTR act: APP 5'UTR luciferase reporter activation. SH-SY5Y APP 5'UTR luciferase reporter, luminescence; zero percent = DMSO vehicle wells. activation, % at 2 µM. 1% of 190,000 active. AID 1276;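 active = activation above a set limit, based on mean plus 3 SD of controls, cut at about 140% in these data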
NF-kB neuron act: NF-kB expression increase, human neuronal cells; NF-kB reporter expression; stronger effect = higher value; fold change at 12.5 µM; 1.6% of 190,000 active; in the data active = fold change above about 3.3
FLuc inhib CS: inhibits firefly luciferase, flagging false hits in luciferase inhibition screens. 1.5% of 200,000 active. inhibition, % at 10 µM. ATPLite firefly luciferase biochemical luminescence, 10 min;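 active = inhibition above about 50% when tested at 10 µM, limit read from the data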
Target sequence (P08659 whole entry, looked up): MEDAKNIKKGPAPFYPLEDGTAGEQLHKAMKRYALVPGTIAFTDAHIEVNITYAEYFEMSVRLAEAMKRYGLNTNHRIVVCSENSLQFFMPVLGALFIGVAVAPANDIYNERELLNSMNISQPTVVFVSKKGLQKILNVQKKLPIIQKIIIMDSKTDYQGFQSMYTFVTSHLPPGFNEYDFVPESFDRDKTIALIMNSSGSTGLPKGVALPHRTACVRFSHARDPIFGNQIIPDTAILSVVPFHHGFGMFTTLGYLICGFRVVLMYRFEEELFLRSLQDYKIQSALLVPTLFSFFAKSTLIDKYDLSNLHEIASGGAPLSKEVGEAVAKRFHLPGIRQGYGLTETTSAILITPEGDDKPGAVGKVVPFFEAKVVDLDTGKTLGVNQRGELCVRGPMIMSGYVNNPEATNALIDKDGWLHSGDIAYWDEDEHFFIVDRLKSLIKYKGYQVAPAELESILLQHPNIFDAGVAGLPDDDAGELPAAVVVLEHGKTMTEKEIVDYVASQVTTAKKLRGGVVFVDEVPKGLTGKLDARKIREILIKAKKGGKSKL
FLuc act counter: firefly luciferase counter-screen for stimulation assays. ATPlite luciferase biochemical, luminescence, 10 min; 0 = ATP-free wells, 1 = DMSO control. activation factor at 10 µM. 200,000 tested, under 10 active;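 active = luciferase activation factor, scaled between plate controls, of at least 2 with compound at 10 µM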
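Assay system: Luciferase/luciferin reagent mix; Medium: PBS as buffer for the ATP substrate; Dosing: test compounds dosed from 2 mM stocks in 100% DMSO; Times: 10 min, room temperature; Signal: luminescence from luciferase reaction; Read-out: luciferase activation; Controls: No-ATP low control, compound-free enzyme-plus-ATP high control.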
Pf gametocyte: kills late stage P. falciparum gametocytes; P. falciparum stage V gametocytes, ATP luminescence, 24 h; inhibition, % at 10.9 µM; 0.065% of 150,000 active; AID 743093;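 active = inhibition above the mean plus 3 SD of compounds within the control limits, set per campaign, cut at about 38% in these data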;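 note: 0% = DMSO wells and 100% = medium only without gametocytes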
* marks the source's active call; other numbers are inactive results; x = no result given.

SMILES	STAT1 activator	APP 5'UTR act	NF-kB neuron act	FLuc inhib CS	FLuc act counter	Pf gametocyte
Cc1cc(C)c(C#N)c(SCC(=O)Nc2nnc(-c3ccccc3)s2)n1	100.0	11.4	1.17	-9.3	1.1	-5.3
CCn1cc(-c2cc(C(=O)O)c3ccccc3n2)cn1	77.6	-4.4	1.38	82.6*	0.2	16.1
CCOC(=O)c1ccc(N/C=C2/CCCC(C)C2=O)cc1 (centres undefined)	115.0	15.7	2.48	8.5	0.9	x
CC(/C=N/N1CCN(c2ccccc2)CC1)=C\c1ccco1	137.8*	79.9	3.64*	16.9	0.8	x
Cc1cc2nc(-c3ccc(SCC(=O)NC(C)C)nc3)[nH]c2cc1C	128.3	56.5	1.87	50.9*	0.5	x
O=C(N/N=C/c1ccc(OCc2ccccc2)cc1)c1cccs1	140.3*	4.1	1.66	-2.1	1	5.2
COc1ccc2c(c1)CCc1c(C(=O)N(C)c3ccccc3)noc1-2	128.8*	72.3	2.06	6.8	0.9	5.5
O=C(CC1Nc2ccccc2NC1=O)NCCc1ccccc1 (centres undefined)	108.6	-0.2	1.06	-3.3	1	-45.3
Cc1nn(-c2ccccc2)c(N)c1N=Nc1cccnc1	132.9*	51.1	2.3	24.0	0.8	-1.0
Cc1ccc2sc(NC(=O)CSc3nc(C)cc(C)c3C#N)nc2c1	92.5	94.0	6.54*	12.9	0.9	-11.9
Cc1cccc(CC(=O)NCCN2CCOCC2)c1	x	x	x	x	x	-11.4
CSc1ccc(/C=N/NC(=O)c2cc(O)cc(O)c2)cc1	107.1	50.0	1.85	73.5*	0.3	-5.8
CN(C)c1ccc(/C=C/c2ccc3ccccc3[n+]2C)cc1	77.5	16.6	2.44	31.9	0.7	23.4
Cc1ccc(NC(=O)C2CCCN(c3ncccn3)C2)cc1F (centres undefined)	148.8*	88.5	3.54*	4.5	1	x
CCn1c(SCc2nc(-c3ccccc3)no2)nc2ccccc21	98.8	13.8	0.97	-3.5	1	x
Cc1ccc(NC(=S)NNC(=O)c2nn(C)c(C)c2Cl)cc1	131.1*	112.0	2.85	31.5	0.7	x
Cc1ccc(OCC(=O)Nc2ccc(N(C)C)cc2)cc1	91.4	12.3	1.04	-6.0	1.1	x
COc1ccc(NC(=S)Nc2ccc3snnc3c2)cc1	109.0	40.9	1.4	-8.2	1.1	-1.9
O=C(Nc1sc2c(c1C(=O)O)CCCCC2)c1ccccc1F	124.1	40.2	1.62	61.4*	0.4	10.8
Cc1cc(C(=O)CSc2nnnn2-c2ccc(Cl)cc2)c(C)n1CC1CCCO1 (centres undefined)	102.0	4.4	1.12	-7.3	1.1	x
CC(C)=CC(=O)Nc1ccc(Cl)cc1	131.5*	183.8*	3.3*	31.0	0.7	-16.4
Cc1[nH]n(-c2nc(-c3cccc([N+](=O)[O-])c3)cs2)c(=O)c1C	112.4	24.0	1.93	61.0*	0.4	-5.3
O=C(O)c1ccc(/C=N/Nc2cccc(C(F)(F)F)c2)cc1	149.2*	23.7	1.06	-6.0	1.1	-6.6
Cc1ccc2nc(SCC(=O)Nc3cc(C)on3)[nH]c2c1	95.4	6.2	0.91	-6.2	1.1	x
Clc1ccc2nc(CSCc3ccccc3)cn2c1	145.4*	139.3*	1.24	19.5	0.8	4.8
SMILES	STAT1 activator	APP 5'UTR act	NF-kB neuron act	FLuc inhib CS	FLuc act counter	Pf gametocyte
CCOC(=O)c1c(C)nc(-c2ccccc2)nc1N	148.1*	123.0	3.97*	23.5	0.8	-0.6
CC(/C=N/NC(=O)Cc1cccs1)=C\c1ccco1	112.6	-2.2	1.61	-6.0	1.1	-29.8
Cc1ccc(/C=C/C(=O)NC(=S)Nc2ccccc2C(=O)NC2CCCCC2)cc1	103.5	5.1	1.16	-4.4	1	x
C#CCOCCOCCOCCNc1nc(N2CCN(C(=O)[C@H]([C@@H](C)CC)n3cc([C@@H](N)CO)nn3)CC2)nc(N2CCN(C(=O)[C@H](CCCCN)n3cc([C@@H](N)CC(C)C)nn3)CC2)n1	107.9	9.9	1.2	-13.0	1.1	-12.8
COC(=O)c1ccc(C(=O)NC(=S)Nc2nc3c(s2)CCCC3)cc1	124.4	22.1	1.71	-4.1	1	0.5
Cc1nn(-c2cccc(C(F)(F)F)c2)c(Cl)c1/C=N/Nc1cccc(C(=O)O)c1	105.7	158.8*	8.01*	6.7	0.9	-5.4
CCN(CC)S(=O)(=O)c1cccc(C(=O)OCC(=O)c2ccc3c(c2)OCCO3)c1	105.2	5.8	1.06	87.0*	0.1	x
O=C(CCC(=O)c1cccs1)c1cccs1	130.5*	131.3	5.24*	21.9	0.8	-6.4
CCCc1ccc(-c2ccc(F)c(N)c2)nc1	66.5	139.7*	4.19*	89.5*	0.1	x
O=[N+]([O-])c1ccc(OCCN2CCNCC2)cc1	91.8	15.3	1.12	-2.5	1	2.2
CCn1cnc2sc(C(=O)Oc3cccc(C)c3)c(C)c2c1=O	132.5*	10.1	1.77	1.3	1	10.3
O=C(COc1cccnc1[N+](=O)[O-])c1c[nH]c2ccccc12	x	x	x	x	x	-23.7
Cc1ccc(-c2cc(C(=O)Nc3cc(C)ccc3O)no2)cc1	x	x	x	x	x	-1.0
CCOC(=O)C(NC(=O)NCc1ccccc1OC)(OCC)C(F)(F)F (centres undefined)	106.3	-11.5	1.04	-5.8	1.1	-15.4
O=C(CSCc1ccco1)c1cccs1	124.1	169.7*	1.91	16.9	0.8	x
O=C(c1ccc(COc2ccccc2Br)o1)N1N=C(C(F)F)CC1(O)C(F)F (centres undefined)	92.9	-2.4	1.14	-4.2	1	48.8*
O=C(N/N=C/c1ccccc1C(F)(F)F)c1ccc(O)cc1	130.4*	45.0	1.68	55.4*	0.4	-2.1
O=C(NCCc1ccccc1)NC1CCCCC1	123.7	37.9	3.4*	14.0	0.9	x
O=C(COC(=O)c1cccs1)c1ccccc1	131.2*	54.8	4.64*	65.7*	0.3	x
O=C(CSc1nnc(-c2ccc(O)cc2)o1)Nc1ccc2c(c1)OCCO2	101.3	135.3*	1.92	4.5	1	x
COc1cc(SC)ccc1C(=O)Nc1ccc(S(=O)(=O)N2CCCC2)cc1	99.7	-6.2	1.1	-4.2	1	x
C/C(=N/NC(=O)c1cccs1)c1ccco1	128.1	81.5	2.03	39.6	0.6	2.7
Nc1ccc2oc(-c3cc(Br)ccc3Cl)nc2c1	96.8	-46.5	0.5	2.4	1	x
CC(=O)Nc1ccc(NC(=O)C2CCCN2/C=C/C(=O)C(F)(F)F)cc1 (centres undefined)	102.6	38.1	0.93	1.8	1	-10.2
NS(=O)(=O)c1ccc(-c2cccc(/C=C3\SC(=O)NC3=O)c2)cc1	x	x	x	x	x	-19.1
SMILES	STAT1 activator	APP 5'UTR act	NF-kB neuron act	FLuc inhib CS	FLuc act counter	Pf gametocyte
Cc1cccc(Nc2nc(N)nc(-c3oc4ccccc4c3C)n2)c1	x	x	x	x	x	-14.2
CC(=O)c1c(C)[nH]c(C(=O)Nc2nc(C)cs2)c1C	34.5	115.9	1.14	89.6*	0.1	x
Cc1nc(NC(=O)Nc2ccc(Cl)cc2)sc1C	142.8*	101.0	1.85	17.8	0.8	8.1
C(=N\Nc1ncnc2nc[nH]c12)/c1cccs1	134.4*	41.7	1.65	30.6	0.7	4.7
COc1ccccc1-c1cc2nc(C)c(CCC(=O)NCc3ccc(F)cc3)c(C)n2n1	x	x	x	x	x	-12.2
O=c1oc(-c2cccs2)nc2scc(-c3cccs3)c12	105.5	200.2*	1.86	18.7	0.8	-1.8
O=C(/C=C/c1ccccc1)N1CCN(c2cccc(Cl)n2)CC1	93.3	8.3	1.02	4.7	1	-3.3
Cc1ccc(SCC(=O)Nc2ccc(N3CCN(c4ccccc4)CC3)c(F)c2)cc1	103.2	5.5	1.06	-7.3	1.1	2.1
